Published values collected from several papers.
Each line is one published result; the experiments were not run side by side.
Target: Mitogen-activated protein kinase kinase kinase kinase 1 (MAP4K1, Homo sapiens, UniProt Q92918)

CCOCCn1cc(C(=O)Nc2ccc(-n3nc(-c4cccnc4)cc3C(F)(F)F)cn2)ccc1=O
remaining binding (cell-free assay; competition with immobilised ligand; 1 µM): 81%

F[C@@H]1CCN(c2nccc(-c3cnn4ncccc34)n2)C1
remaining binding (binding; 1 µM): 100%

Cc1cc(-n2nc(Cc3cc(F)cc(C(F)(F)F)c3)nc2C)ccc1C(N)=O
remaining binding (cell-free assay; competition with immobilised ligand; 1 µM): 100%

CC1CCCN1c1nccc(-c2cnn3ncccc23)n1 (stereo not shown)
remaining binding (binding; 1 µM): 100%

O=C(NCCCN1CCOCC1)c1ccc(Nc2nccc(-c3cc4ccccc4s3)n2)cc1
remaining binding (binding; competition with immobilised ligand; 1 µM): 85%

C[C@@H]1CCN(c2nccc(-c3cnn4ncccc34)n2)C1
remaining binding (binding; 1 µM): 100%

O=C(NCCCN1CCOCC1)c1ccc(Nc2ncc(Cl)c(-c3ccc(Cl)s3)n2)cc1
remaining binding (binding; competition with immobilised ligand; 1 µM): 17%

CCN1CCN(Cc2ccc(C(=O)Nc3ccc(C)c(Oc4ccc5c(c4)CC(=O)N5)c3)cc2C(F)(F)F)CC1
remaining binding (binding; competition with immobilised ligand; 1 µM): 90%

CN(C)C(=O)Cn1cc(-c2nc([C@@](C)(c3ccc(-c4cnc(N)nc4)cc3)C3CC3)no2)cn1
remaining binding (cell-free assay; competition with immobilised ligand; 1 µM): 100%

Cc1cnn2ncc(-c3ccnc(N(C)C)n3)c2c1
remaining binding (binding; 1 µM): 99%

C[C@@H](c1ccc(-n2cnc3c(N)ncnc32)cc1)N1CCc2nn(C)c(Cc3ccccc3)c2C1=O
remaining binding (binding; competition with immobilised ligand; 0.1 µM): 100%

COCCOc1nc(-c2ccc(Cl)nc2)nc2c1CN(C(=O)c1ncn3ccccc13)CC2
remaining binding (cell-free assay; competition with immobilised ligand; 0.1 µM): 92%

CN(C)c1ncc(F)c(-c2cnn3ncccc23)n1
remaining binding (binding; 1 µM): 100%

C[C@H](c1ccnc(Nc2nc3ccc(-c4cc(N(C)C)ncn4)cc3[nH]2)c1)N1CCN(C(=O)CC(F)(F)F)CC1
remaining binding (cell-free assay; competition with immobilised ligand; 0.1 µM): 51%

COc1cnc(Nc2cccc(S(N)(=O)=O)c2)nc1N1CCN(c2ccccc2)C(=O)C1
remaining binding (binding; competition with immobilised ligand; 1 µM): 87%

N[C@@H]1CCN(c2nccc(-c3cnn4ncccc34)n2)C1
remaining binding (binding; 1 µM): 100%

CSc1cccnc1N1CCN(Cc2nc3ccccc3[nH]2)CC1
remaining binding (cell-free assay; competition with immobilised ligand; 1 µM): 100%

COc1cnc(Nc2cccc(S(N)(=O)=O)c2)nc1N1CCN(c2ccccc2)CC1
remaining binding (binding; competition with immobilised ligand; 1 µM): 88%

O=C(c1ccc(Nc2nccc(-c3cc4ccccc4s3)n2)cc1)N1CCC(N2CCCC2)CC1
remaining binding (binding; competition with immobilised ligand; 1 µM): 84%

CS(=O)(=O)c1cc(C2(NC(=O)c3cncc4c3cnn4-c3ccc(F)cc3)CC2)ccn1
remaining binding (cell-free assay; competition with immobilised ligand; 1 µM): 89%

COc1ncc2cc3ccccc3nc2c1C#N
remaining binding (cell-free assay; competition with immobilised ligand; 5 µM): 89%

O=C(NCC1CCOCC1)c1n[nH]cc1NC(=O)c1c(F)cccc1F
remaining binding (binding; competition with immobilised ligand; 1 µM): 71%
